pIC50: −log10 of the molar value.
Columns and labels:
Cytochrome P450 2C9 = Cytochrome P450 2C9 (Homo sapiens, UniProt P11712); experiment: Inhibition of CYP2C9 in human liver microsomes by LC-MS/MS analysis; type: ADME
Method in brief: (§1)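 Reversible CYP inhibition measured in human liver microsomes; metabolite formation quantified by LC/MS/MS.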

[1] = target: Tyrosine-protein kinase Lck (Homo sapiens) (UniProt P06239); experiment: Inhibition of recombinant human full-length N-terminal His6-tagged LCK expressed in baculovirus infected Sf21 insect cells at 1 uM in presence of [gamma-33P]-ATP or [gamma-32P]-ATP relative to control
Chain of Tyrosine-protein kinase Lck (Homo sapiens) (P06239 2-509 limits assumed): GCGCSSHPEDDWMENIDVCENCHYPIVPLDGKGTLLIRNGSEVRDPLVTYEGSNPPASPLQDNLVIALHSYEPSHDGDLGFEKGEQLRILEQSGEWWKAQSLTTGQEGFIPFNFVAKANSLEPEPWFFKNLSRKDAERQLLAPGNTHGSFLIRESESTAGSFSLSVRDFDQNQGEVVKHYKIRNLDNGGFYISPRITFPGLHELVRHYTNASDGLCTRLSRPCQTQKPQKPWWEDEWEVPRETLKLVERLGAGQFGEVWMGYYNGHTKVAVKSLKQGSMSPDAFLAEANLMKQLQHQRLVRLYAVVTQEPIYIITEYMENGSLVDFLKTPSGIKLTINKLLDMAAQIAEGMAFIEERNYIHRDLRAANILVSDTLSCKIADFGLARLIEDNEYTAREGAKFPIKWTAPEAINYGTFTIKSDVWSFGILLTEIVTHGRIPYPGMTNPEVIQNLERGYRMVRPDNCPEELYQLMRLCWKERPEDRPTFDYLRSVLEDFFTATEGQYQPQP

[2] = target: RAF proto-oncogene serine/threonine-protein kinase (Homo sapiens, UniProt P04049, Y340D/Y341D); experiment: Inhibition of recombinant human N-terminal GST-tagged c-RAF Y340D/Y341D double mutant (306 to 648 residues) expressed in baculovirus infected Sf21 insect cells using MEK1(K97R) as substrate in presence of [gamma-33P]-ATP or [gamma-32P]-ATP
[3] = target: Tyrosine-protein kinase ABL1 (Homo sapiens) (UniProt P00519); experiment: Inhibition of recombinant human N-terminal His6-tagged Abl (27 to end residues) expressed in baculovirus infected Sf21 insect cells at 1 uM using Abltide as substrate in presence of [gamma-33P]-ATP or [gamma-32P]-ATP relative to control
[4] = target: T1, Maternal embryonic leucine zipper kinase (Homo sapiens, UniProt Q14680); experiment: Inhibition of recombinant human N-terminal GST-tagged MELK (1 to 340 residues) expressed in baculovirus infected Sf21 insect cells using KKLNRTLSFAEPG as substrate in presence of [gamma-33P]-ATP or [gamma-32P]-ATP
Method in brief: (§2)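 Kinase panel of twenty-eight enzymes; IC50 values determined with ATP at the respective Km of each kinase.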

[5] = AUC (0 to 7 hrs) in CD-1 mouse at 10 mg/kg, po; type: ADME, organism-based; parameters: time < 7 hr, dose 10 mg/kg, route oral; settings: in vivo
[6] = target: Tyrosine-protein kinase receptor UFO (Homo sapiens) (UniProt P30530); experiment: Inhibition of recombinant human N-terminal His6-tagged Axl (473 to end residues) expressed in baculovirus infected Sf21 insect cells at 1 uM using Axltide as substrate in presence of [gamma-33P]-ATP or [gamma-32P]-ATP relative to control
Chain of Tyrosine-protein kinase receptor UFO (Homo sapiens) (P30530 whole entry): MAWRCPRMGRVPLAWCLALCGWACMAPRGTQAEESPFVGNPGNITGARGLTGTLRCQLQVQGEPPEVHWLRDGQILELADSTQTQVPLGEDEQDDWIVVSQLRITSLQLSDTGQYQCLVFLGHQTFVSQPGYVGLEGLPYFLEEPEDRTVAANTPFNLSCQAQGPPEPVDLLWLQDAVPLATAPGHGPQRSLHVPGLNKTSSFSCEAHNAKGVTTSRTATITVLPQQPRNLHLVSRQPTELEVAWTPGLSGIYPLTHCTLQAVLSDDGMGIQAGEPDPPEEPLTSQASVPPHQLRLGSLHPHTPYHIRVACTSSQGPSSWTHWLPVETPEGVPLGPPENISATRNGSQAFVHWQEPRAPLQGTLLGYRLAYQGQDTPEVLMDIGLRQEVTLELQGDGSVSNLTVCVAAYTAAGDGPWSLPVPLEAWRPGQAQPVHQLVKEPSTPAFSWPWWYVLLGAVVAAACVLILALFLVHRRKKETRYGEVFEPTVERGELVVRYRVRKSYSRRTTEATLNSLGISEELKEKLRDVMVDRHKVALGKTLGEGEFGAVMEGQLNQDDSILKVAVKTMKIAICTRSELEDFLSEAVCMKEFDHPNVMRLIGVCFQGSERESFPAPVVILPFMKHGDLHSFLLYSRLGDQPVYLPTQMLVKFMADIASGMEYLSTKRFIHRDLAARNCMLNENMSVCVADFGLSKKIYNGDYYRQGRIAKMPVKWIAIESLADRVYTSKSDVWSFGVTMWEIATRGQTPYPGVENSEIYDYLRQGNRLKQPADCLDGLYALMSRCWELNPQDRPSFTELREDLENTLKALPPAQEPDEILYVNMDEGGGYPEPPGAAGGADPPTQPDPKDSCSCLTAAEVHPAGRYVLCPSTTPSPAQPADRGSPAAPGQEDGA

MDA-MB-231 [7] = experiment: Antiinvasive activity against human MDA-MB-231 cells at 1 uM after 72 hrs by luciferase reporter-based matrigel-coated transwell assay relative to control; type: functional
Method in brief: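 Invasion of luciferase-expressing MDA-MB-231 cells assessed in a system including RAW264.7 mouse macrophages, across a dose range including 1 μM; invasion read by luciferase signal relative to untreated control.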

[8] = Tmax in CD-1 mouse at 10 mg/kg, po; type: ADME, organism-based; settings: in vivo
[9] = target: Voltage-gated inwardly rectifying potassium channel KCNH2 (Homo sapiens, UniProt Q12809); experiment: Displacement of Tracer Red from human ERG by fluorescence polarization assay
[10] = Volume of distribution in CD-1 mouse at 10 mg/kg, po; type: ADME, organism-based; settings: in vivo
NFS-60 = experiment: Growth inhibition of mouse NFS60 cells after 72 hrs by CellTiter96 AQueous one solution cell proliferation assay; type: functional; settings: NFS-60, 72 h
[11] = target: Vascular endothelial growth factor receptor 2 (Homo sapiens, UniProt P35968); experiment: Inhibition of recombinant human N-terminal His6-tagged KDR (790 to end residues) expressed in baculovirus infected Sf21 insect cells using MBP as substrate in presence of [gamma-33P]-ATP or [gamma-32P]-ATP; method in brief: as §2
Chain of Vascular endothelial growth factor receptor 2 (P35968 whole entry): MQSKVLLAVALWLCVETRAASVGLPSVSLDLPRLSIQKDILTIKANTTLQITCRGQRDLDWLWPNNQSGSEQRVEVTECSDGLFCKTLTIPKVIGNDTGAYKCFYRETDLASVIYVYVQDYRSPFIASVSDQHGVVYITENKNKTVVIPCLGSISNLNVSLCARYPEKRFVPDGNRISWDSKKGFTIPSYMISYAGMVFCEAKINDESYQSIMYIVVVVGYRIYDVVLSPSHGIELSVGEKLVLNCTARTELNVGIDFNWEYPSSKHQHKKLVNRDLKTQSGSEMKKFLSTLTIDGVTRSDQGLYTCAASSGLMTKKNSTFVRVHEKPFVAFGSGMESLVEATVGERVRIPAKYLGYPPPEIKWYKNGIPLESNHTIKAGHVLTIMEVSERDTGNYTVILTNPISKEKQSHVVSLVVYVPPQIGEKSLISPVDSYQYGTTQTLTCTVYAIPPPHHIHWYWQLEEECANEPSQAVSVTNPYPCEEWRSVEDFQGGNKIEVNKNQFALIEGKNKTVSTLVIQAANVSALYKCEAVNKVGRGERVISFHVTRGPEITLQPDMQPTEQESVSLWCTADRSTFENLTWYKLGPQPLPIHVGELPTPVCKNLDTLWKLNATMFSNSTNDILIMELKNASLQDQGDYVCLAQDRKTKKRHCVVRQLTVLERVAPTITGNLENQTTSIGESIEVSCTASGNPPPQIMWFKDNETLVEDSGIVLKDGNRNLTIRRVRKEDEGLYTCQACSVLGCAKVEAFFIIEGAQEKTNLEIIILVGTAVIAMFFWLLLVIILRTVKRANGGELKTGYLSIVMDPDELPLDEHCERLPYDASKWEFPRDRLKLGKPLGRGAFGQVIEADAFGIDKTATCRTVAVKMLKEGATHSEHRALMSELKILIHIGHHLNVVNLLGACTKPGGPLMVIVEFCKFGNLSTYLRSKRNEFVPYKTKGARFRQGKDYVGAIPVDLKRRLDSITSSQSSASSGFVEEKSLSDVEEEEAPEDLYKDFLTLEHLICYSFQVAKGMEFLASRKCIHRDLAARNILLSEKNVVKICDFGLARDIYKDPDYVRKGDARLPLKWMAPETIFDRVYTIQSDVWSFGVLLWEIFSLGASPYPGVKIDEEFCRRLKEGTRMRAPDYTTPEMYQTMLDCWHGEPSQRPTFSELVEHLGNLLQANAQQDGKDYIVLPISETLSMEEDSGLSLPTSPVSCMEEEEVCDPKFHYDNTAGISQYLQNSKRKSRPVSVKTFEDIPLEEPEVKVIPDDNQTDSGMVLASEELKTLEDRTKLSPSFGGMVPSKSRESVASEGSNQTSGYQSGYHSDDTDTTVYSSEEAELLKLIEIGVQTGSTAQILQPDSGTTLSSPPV

Angiopoietin-1 receptor = Angiopoietin-1 receptor (Homo sapiens, UniProt Q02763); experiment: Inhibition of recombinant human N-terminal His6-tagged Tie2 (771 to end residues) expressed in baculovirus infected Sf21 insect cells using Poly (Glu4-Tyr) (4:1) as substrate in presence of [gamma-33P]-ATP or [gamma-32P]-ATP
[12] = target: T1, Maternal embryonic leucine zipper kinase; experiment: Inhibition of recombinant human N-terminal GST-tagged MELK (1 to 340 residues) expressed in baculovirus infected Sf21 insect cells at 1 uM using KKLNRTLSFAEPG as substrate in presence of [gamma-33P]-ATP or [gamma-32P]-ATP relative to control
[13] = Clearance in CD-1 mouse at 3 mg/kg, iv; type: ADME, organism-based; settings: in vivo
Cytochrome P450 2D6 = Cytochrome P450 2D6 (Homo sapiens, UniProt P10635); experiment: Inhibition of CYP2D6 in human liver microsomes by LC-MS/MS analysis; type: ADME; method in brief: as §1
Chain of Cytochrome P450 2D6 (P10635 whole entry): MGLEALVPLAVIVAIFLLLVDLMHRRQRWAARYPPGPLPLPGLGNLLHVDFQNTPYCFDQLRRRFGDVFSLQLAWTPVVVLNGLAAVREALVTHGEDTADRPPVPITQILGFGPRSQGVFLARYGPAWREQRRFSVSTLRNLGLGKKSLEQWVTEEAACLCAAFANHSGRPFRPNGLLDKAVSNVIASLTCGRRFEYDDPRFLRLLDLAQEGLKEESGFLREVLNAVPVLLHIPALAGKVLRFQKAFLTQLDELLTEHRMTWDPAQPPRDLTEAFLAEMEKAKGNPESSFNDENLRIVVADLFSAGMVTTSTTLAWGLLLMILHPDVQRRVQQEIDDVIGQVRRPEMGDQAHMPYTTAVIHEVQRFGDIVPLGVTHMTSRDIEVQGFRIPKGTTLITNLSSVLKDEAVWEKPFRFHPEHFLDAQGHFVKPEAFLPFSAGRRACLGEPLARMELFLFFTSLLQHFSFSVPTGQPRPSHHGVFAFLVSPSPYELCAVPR

MDA-MB-231 [14] = experiment: Inhibition of paclitaxel-induced FMS expression in human MDA-MB-231 cells by Western blot analysis; type: functional, cell-based
[15] = target: Discoidin domain-containing receptor 2 (Homo sapiens, UniProt Q16832); experiment: Inhibition of recombinant human N-terminal His6-tagged DDR2 (467 to end residues) expressed in baculovirus infected Sf21 insect cells using Axltide as substrate in presence of [gamma-33P]-ATP or [gamma-32P]-ATP; method in brief: as §2
Chain of Discoidin domain-containing receptor 2 (Q16832 whole entry, the tested form may be a part): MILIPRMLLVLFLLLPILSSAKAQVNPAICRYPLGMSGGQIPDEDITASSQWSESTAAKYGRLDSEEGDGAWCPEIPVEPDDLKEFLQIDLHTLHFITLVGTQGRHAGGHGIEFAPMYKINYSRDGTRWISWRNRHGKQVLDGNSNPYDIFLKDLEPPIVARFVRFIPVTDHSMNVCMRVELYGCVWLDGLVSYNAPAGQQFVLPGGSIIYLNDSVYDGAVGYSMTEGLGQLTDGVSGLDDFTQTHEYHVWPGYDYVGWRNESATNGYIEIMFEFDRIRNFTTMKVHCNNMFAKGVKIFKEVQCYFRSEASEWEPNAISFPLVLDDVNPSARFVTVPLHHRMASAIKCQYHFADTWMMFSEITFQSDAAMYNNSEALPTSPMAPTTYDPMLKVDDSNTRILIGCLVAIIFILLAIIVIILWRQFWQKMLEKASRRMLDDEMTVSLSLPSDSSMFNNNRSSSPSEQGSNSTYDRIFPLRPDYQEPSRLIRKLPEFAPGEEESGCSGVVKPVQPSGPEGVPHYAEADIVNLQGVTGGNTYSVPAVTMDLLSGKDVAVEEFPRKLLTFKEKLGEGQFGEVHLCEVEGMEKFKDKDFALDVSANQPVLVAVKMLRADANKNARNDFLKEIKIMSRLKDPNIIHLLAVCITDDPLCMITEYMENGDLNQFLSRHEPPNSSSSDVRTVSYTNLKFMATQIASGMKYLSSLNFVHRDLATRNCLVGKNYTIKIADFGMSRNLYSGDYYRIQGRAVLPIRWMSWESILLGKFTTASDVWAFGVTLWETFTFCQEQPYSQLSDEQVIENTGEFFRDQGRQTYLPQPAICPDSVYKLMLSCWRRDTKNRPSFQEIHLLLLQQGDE

[16] = Volume of distribution in CD-1 mouse at 3 mg/kg, iv; type: ADME, organism-based; settings: in vivo
[17] = target: Receptor-type tyrosine-protein kinase FLT3 (Homo sapiens) (UniProt P36888); experiment: Inhibition of recombinant human N-terminal GST-tagged FLT3 (564 to end residues) expressed in baculovirus infected Sf21 insect cells at 1 uM using Abltide as substrate in presence of [gamma-33P]-ATP or [gamma-32P]-ATP relative to control
[18] = target: Fibroblast growth factor receptor 1 (Homo sapiens, UniProt P11362); experiment: Inhibition of recombinant human N-terminal GST-tagged FGFR1 (456 to 765 residues) expressed in baculovirus infected Sf21 insect cells at 1 uM using IGF-IRtide (12-527) as substrate in presence of [gamma-33P]-ATP or [gamma-32P]-ATP relative to control
[19] = target: Mast/stem cell growth factor receptor Kit (Homo sapiens) (UniProt P10721); experiment: Inhibition of recombinant human N-terminal GST-tagged c-Kit (544 to end residues) expressed in baculovirus infected Sf21 insect cells at 1 uM using Poly (Glu4-Tyr) (4:1) as substrate in presence of [gamma-33P]-ATP or [gamma-32P]-ATP relative to control
[20] = target: Ephrin type-A receptor 5 (Homo sapiens) (UniProt P54756); experiment: Inhibition of recombinant human N-terminal His6-tagged EphA5 (655 to 956 residues) expressed in baculovirus infected Sf21 insect cells at 1 uM using Axltide as substrate in presence of [gamma-33P]-ATP or [gamma-32P]-ATP relative to control
Cytochrome P450 1A2 = Cytochrome P450 1A2 (Homo sapiens, UniProt P05177); experiment: Inhibition of CYP1A2 in human liver microsomes by LC-MS/MS analysis; type: ADME; method in brief: as §1
[21] = target: NUAK family SNF1-like kinase 1 (Homo sapiens) (UniProt O60285); experiment: Inhibition of recombinant human N-terminal His6-tagged ARK5 (2 to end residues) expressed in baculovirus infected Sf21 insect cells at 1 uM using CHKtide as substrate in presence of [gamma-33P]-ATP or [gamma-32P]-ATP relative to control

Chain of Cytochrome P450 2C9 (P11712 whole entry): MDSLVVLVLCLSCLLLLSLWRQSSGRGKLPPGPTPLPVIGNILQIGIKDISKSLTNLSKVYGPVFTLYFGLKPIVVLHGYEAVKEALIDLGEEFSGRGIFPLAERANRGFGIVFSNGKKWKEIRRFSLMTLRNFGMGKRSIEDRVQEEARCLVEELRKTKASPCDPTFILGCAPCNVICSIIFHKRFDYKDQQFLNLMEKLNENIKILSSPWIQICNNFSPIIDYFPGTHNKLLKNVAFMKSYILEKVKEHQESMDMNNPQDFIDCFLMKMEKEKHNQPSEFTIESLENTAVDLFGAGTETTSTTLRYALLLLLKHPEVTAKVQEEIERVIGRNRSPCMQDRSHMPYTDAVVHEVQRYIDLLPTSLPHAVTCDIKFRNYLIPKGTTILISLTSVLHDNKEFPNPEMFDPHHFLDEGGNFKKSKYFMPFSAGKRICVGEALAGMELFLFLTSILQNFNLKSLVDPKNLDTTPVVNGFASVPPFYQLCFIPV

Cc1cccc(Cn2nc(C)c3c(NC(=O)c4csc5c(N)ncnc45)cccc32)n1
pIC50 (Cytochrome P450 2C9): < 4.70
inhibition [1]: 20%
pIC50 [2]: 7.10
inhibition [3]: 35%
pIC50 [4]: 6.59
AUC(0-t) at 7 h [5]: 4040 ng·h/mL
inhibition [6]: 12%
Activity (MDA-MB-231 [7]): 67%
Tmax [8]: 2 h
pIC50 [9]: < 4.30
Vd [10]: 7.5 L/kg
GI50 (NFS-60): 80 nM
pIC50 [11]: 6.28
pIC50 (Angiopoietin-1 receptor): 6.68
inhibition [12]: > 60%
clearance [13]: 15 mL/min/kg
pIC50 (Cytochrome P450 2D6): < 4.70
inhibition (MDA-MB-231 [14]): Dose-dependent effect
pIC50 [15]: 7.19
Vd [16]: 2 L/kg
inhibition [17]: 59%
inhibition [18]: > 60%
inhibition [19]: 27%
inhibition [20]: -9%
pIC50 (Cytochrome P450 1A2): < 4.70
inhibition [21]: 20%

Source: ChEMBL document CHEMBL4371041, “Synthesis and evaluation of thieno[3,2-d]pyrimidine derivatives as novel FMS inhibitors” (Bioorg Med Chem Lett, 2019)
